Only some compounds are listed: those with a hit (about 1.8% of all), similar ones and a draw of the others.
DDE Tn7 FP inh: inhibitors of Tn7 peptide binding to human fibrin DD(E). FP displacement of FITC-Tn7 peptide from fibrin DD(E); 0% = median of compound wells per plate. 0.13% of 370,000 active. P02675. inhibition, % at 8.3 µM;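 active means inhibition above the mean of compounds falling within the control limits plus 3 SD of them, cut at about 14% in these data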;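 further: 0% = plate median of compound wells and 100% = 10 µM Aha-Tn7 peptide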
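Test system: human clot-derived fibrin DD(E) complex / Quantity: 2 µM final DD(E) protein / Incubation: 10 min plus 3 h, room temperature / Measured by: fluorescence polarization / Benchmarks: high control of 10 µM Aha-Tn7 peptide / Replicates: singlicate testing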
DDE Tn6 FP inh: DD(E)-Tn6 binding inhibition, primary FP screen. P02675. Fibrin DD(E) TRITC-Tn6 fluorescence polarization displacement. inhibition, % at 8.3 µM. 0.21% of 370,000 active. AID 720509;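 active means inhibition above a per-campaign cutoff: mean of compounds within control limits plus 3 SD, cut at about 15% in these data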;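 further: 0% = median of all compound wells on the plate and 100% = blocking peptide control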
HTRA1 inh: inhibitors of human serine peptidase HTRA1; Q92743; recombinant HTRA1, FP-rhodamine activity-based probe, fluorescence polarization; inhibition, % at 5.96 µM; 0.5% of 340,000 active; AID 504803; in the data active means inhibition above about 36%;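 further: 0% = enzyme with DMSO and 100% = wells lacking enzyme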
ABHD4 inh: inhibitors of mouse ABHD4; Q8VD66; purified mABHD4, FP-Rh probe fluorescence polarization; inhibition, % at 8.92 µM; 0.54% of 370,000 active; AID 720543;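 active means inhibition exceeding the mean over every tested compound plus 3 SD, cut at about 30% in these data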;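 further: 0% = plate median of compound wells and 100% = S159A mutant with DMSO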
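Test system: mABHD4 protein | Buffer or medium: HEPES pH 7.0 buffer, 150 mM NaCl, 0.01% Pluronic F-127 | Probe or stimulus: FP-Rh fluorescent activity-based probe, added after compound pre-incubation | Timing: Pre-incubation 45 min, probe exposure 60 min, at 25 °C | Technique: Fluorescence polarization, excitation 525 nm, emission 598 nm, BODIPY TMR filters | Repeats: Single well per compound (singlicate)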
TCR CD3 inh: human TCR-CD3 binding inhibition; inhibition, % at 9.4 µM; 0.37% of 360,000 active; AID 651800; TAMRA-labeled TCR probe fluorescence, biochemical; in the data active means inhibition above about 19%;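 further: recombinant mutant TCR 2C K166C tagged with TAMRA read by polarization; 0% = receptor in buffer alone and 100% = receptor with positive control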
SIAE primary: inhibitors of human sialic acid acetylesterase SIAE; SIAE FP-Rh probe binding, fluorescence polarization; 0.69% of 370,000 active; AID 1053197; inhibition, % at 9.66 µM;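 active means inhibition above a cutoff: mean of compounds within the control limits plus 3 SD of those, cut at about 17% in these data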;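 further: 0% = plate median of compound wells and 100% = probe without SIAE protein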
Target sequence (Q9HAT2 whole entry, looked up): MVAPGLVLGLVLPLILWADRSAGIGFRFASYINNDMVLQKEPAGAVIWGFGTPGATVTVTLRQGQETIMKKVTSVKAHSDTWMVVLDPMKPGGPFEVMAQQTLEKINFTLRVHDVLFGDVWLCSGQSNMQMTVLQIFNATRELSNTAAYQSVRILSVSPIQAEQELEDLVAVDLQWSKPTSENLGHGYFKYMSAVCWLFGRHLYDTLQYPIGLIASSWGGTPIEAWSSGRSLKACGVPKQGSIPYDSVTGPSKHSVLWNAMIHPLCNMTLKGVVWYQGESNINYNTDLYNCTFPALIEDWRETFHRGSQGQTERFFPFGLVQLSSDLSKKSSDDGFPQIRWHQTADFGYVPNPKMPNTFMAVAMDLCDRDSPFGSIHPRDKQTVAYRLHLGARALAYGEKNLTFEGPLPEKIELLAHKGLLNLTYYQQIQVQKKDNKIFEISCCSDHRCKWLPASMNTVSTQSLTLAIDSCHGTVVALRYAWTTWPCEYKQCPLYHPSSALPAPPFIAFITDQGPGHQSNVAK
SIAE inh conf: human SIAE inhibition, confirmation; inhibition, % at 9.66 µM; SIAE FP-Rh activity-based probe, fluorescence polarization; AID 1117263; shares compounds with SIAE primary; 13% of 2,300 active;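 active means mean inhibition of the replicates above the hit cutoff set in the primary screen, cut at about 17% in these data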;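 further: 0% = SIAE with DMSO and probe and 100% = probe without SIAE; inhibitors lower polarization as more probe stays unbound to SIAE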
* = called active by the depositor.

Screening COc1ccc(C(=O)NCCC2=CCCCC2)cc1[N+](=O)[O-] returned DDE Tn7 FP inh 6, DDE Tn6 FP inh -3, HTRA1 inh -3, ABHD4 inh -4, TCR CD3 inh -7 and SIAE primary -1.
Screening COC(=O)C1=C(C)NC2=C(C(=O)c3ccccc32)C1c1cccc(OC)c1 (stereo not drawn) returned DDE Tn7 FP inh 0, DDE Tn6 FP inh -2, HTRA1 inh 3, ABHD4 inh 21, TCR CD3 inh -2 and SIAE primary 4.
Screening CCC1=NN(C(=O)c2ccc(Br)cc2)C(O)(c2ccccc2)C1 (stereo not drawn) returned DDE Tn7 FP inh 7, DDE Tn6 FP inh 0, HTRA1 inh 19, ABHD4 inh 0, TCR CD3 inh 11 and SIAE primary -1.
For COc1ccc(/C=C2\N=C3CCCCCN3C2=O)cc1OC the results were DDE Tn7 FP inh -7, DDE Tn6 FP inh -11, HTRA1 inh 11, ABHD4 inh -2, TCR CD3 inh -2, SIAE primary 110* and SIAE inh conf 5.
CC(=O)N1CCc2cc(S(=O)(=O)NCCC(=O)NCCc3ccccc3)ccc21 was read as DDE Tn7 FP inh -3, DDE Tn6 FP inh 8, HTRA1 inh 0, ABHD4 inh 3, TCR CD3 inh -1 and SIAE primary 3.
`c1ccc2c(c1)CCN(c1nc3ccccc3n3cnnc13)C2` gave DDE Tn7 FP inh -1, DDE Tn6 FP inh 0, HTRA1 inh -21, ABHD4 inh -3, TCR CD3 inh 2, SIAE primary 18* and SIAE inh conf -7.
Screening CCC1CCC(N2CCN(c3ccc(F)cc3)CC2)CC1 (stereo not drawn) returned DDE Tn7 FP inh 4, DDE Tn6 FP inh -5, HTRA1 inh -17, ABHD4 inh 5, TCR CD3 inh -4, SIAE primary 17* and SIAE inh conf 0.
For COC(=O)[C@H](CC(C)C)N1Cc2nnn(Cc3ccccc3)c2-c2ccccc2S1(=O)=O the results were DDE Tn7 FP inh -7, DDE Tn6 FP inh -4, ABHD4 inh -1 and SIAE primary -2.
For CC[C@H](CCC(=O)N(c1ccccc1)c1ccccc1)C1CC1 the results were DDE Tn7 FP inh -2, DDE Tn6 FP inh 2, ABHD4 inh -8 and SIAE primary 4.
Cc1cc(SCC(=O)N/N=C/c2ccc(O)cc2O)nc2ccccc12 was read as DDE Tn7 FP inh 2, DDE Tn6 FP inh -6, HTRA1 inh 0, ABHD4 inh -2, TCR CD3 inh 2, SIAE primary 23* and SIAE inh conf -8.
For C[C@H]1CN(S(=O)(=O)C(C)(C)C)[C@@H](CCO)/C1=C\CCO the results were DDE Tn7 FP inh 0, DDE Tn6 FP inh 6, ABHD4 inh -6, TCR CD3 inh -1 and SIAE primary -8.
O=C(COC(=O)c1ccc(CSc2ccc(Cl)cc2)cc1)Nc1ccccc1 was read as DDE Tn7 FP inh -4, DDE Tn6 FP inh -3, HTRA1 inh -3, ABHD4 inh 1, TCR CD3 inh 1, SIAE primary 20* and SIAE inh conf -4.
`COc1ccc(OCC(=O)Nc2cc(S(=O)(=O)N3CCCC3)ccc2OCC(F)(F)F)cc1` gave DDE Tn7 FP inh 3, DDE Tn6 FP inh 1, HTRA1 inh -4, ABHD4 inh 2, TCR CD3 inh -12, SIAE primary 40* and SIAE inh conf -1.
For S=c1[nH]nc(-c2n[nH]c3c2CCC3)n1N=Cc1c[nH]c2ccccc12 the results were DDE Tn7 FP inh -6, DDE Tn6 FP inh 5, ABHD4 inh 7 and SIAE primary 1.
`Cc1cccc(CN[C@@H]2CC[C@@]34CCCN3C(=O)CCC[C@H]4C2)c1` gave DDE Tn7 FP inh -2, DDE Tn6 FP inh -4, ABHD4 inh -1 and SIAE primary 2.
For CC(=O)Nc1ccc(NC(=O)c2ccccc2C)cc1 the results were DDE Tn7 FP inh 5, DDE Tn6 FP inh -2, HTRA1 inh 3, ABHD4 inh -4, TCR CD3 inh 6, SIAE primary 18* and SIAE inh conf 4.
For Cc1[nH]c(C)c(C(=O)/C=C/c2ccc([N+](=O)[O-])cc2)c1C the results were DDE Tn7 FP inh -3, DDE Tn6 FP inh -4, HTRA1 inh 17, ABHD4 inh 15, TCR CD3 inh -1, SIAE primary 25* and SIAE inh conf 3.
Screening Cc1cccc(C)c1NC(=O)CNC(=O)c1c(C)nn(-c2ccccc2)c1Cl returned DDE Tn7 FP inh -1, DDE Tn6 FP inh -1, HTRA1 inh 1, ABHD4 inh -2, TCR CD3 inh -4 and SIAE primary 1.
Screening Cc1ccc(C)c2c1c1ccccc1n2C returned DDE Tn7 FP inh 8, DDE Tn6 FP inh -1, HTRA1 inh -1, ABHD4 inh -6, TCR CD3 inh 3 and SIAE primary 0.
For Cc1ccc(C(=O)N2CCC[C@@H]2C(=O)N2CCC[C@H]2C(=O)NCc2ccccc2)cc1 the results were DDE Tn7 FP inh 3, DDE Tn6 FP inh -10, ABHD4 inh -6, TCR CD3 inh 2 and SIAE primary -3.
Screening CC(C)(C)OC(=O)NC1CCN(c2nc(-c3ccc(Br)cc3)cs2)CC1 returned DDE Tn7 FP inh -2, DDE Tn6 FP inh 1, ABHD4 inh 0 and SIAE primary -3.
CCOC(=O)CC[C@@H]1CC[C@]2(CCCN(C(=O)C3CCCC3)C2)O1 was read as DDE Tn7 FP inh -4, DDE Tn6 FP inh 10, ABHD4 inh 6 and SIAE primary 2.
For CCN(CC(=O)Nc1c(C(=O)OC)[nH]c2ccc(Cl)cc12)c1ccc2c(c1)OCO2 the results were DDE Tn7 FP inh 5, DDE Tn6 FP inh -11, HTRA1 inh 13, ABHD4 inh 22, TCR CD3 inh -2, SIAE primary 21* and SIAE inh conf 13.
`COc1cccc(-c2nc(NC3CCCC3)c3ccccc3n2)c1O` gave DDE Tn7 FP inh -6, DDE Tn6 FP inh -10, HTRA1 inh 0, ABHD4 inh 21, TCR CD3 inh 4, SIAE primary 29* and SIAE inh conf -2.
For O=C(Nc1ccc(S(=O)(=O)Nc2nccs2)cc1)C1CCCCC1 the results were DDE Tn7 FP inh -6, DDE Tn6 FP inh -5, HTRA1 inh -1, ABHD4 inh -4, TCR CD3 inh 5, SIAE primary 20* and SIAE inh conf 5.
Screening CN1CCN(S(=O)C23CC4CC(CC(C4)C2)C3)CC1 (stereo not drawn) returned DDE Tn7 FP inh -5, DDE Tn6 FP inh -1, HTRA1 inh -4, ABHD4 inh 3, TCR CD3 inh 3 and SIAE primary 7.
